Test results taken from ChEMBL document CHEMBL1123757, “Selective thromboxane synthetase inhibitors and antihypertensive agents. New derivatives of 4-hydrazino-5H-pyridazino[4,5-b]indole, 4-hydrazinopyridazino[4,5-a]indole, and related compounds” (J Med Chem, 1987).

Key:
[1] = system: Rattus norvegicus; assay: Antihypertensive activity in spontaneously hypertensive rats (SHR) measured by percentage fall in arterial pressure (AP) at 25 mg/kg administered intraperitoneally at 1 h; type: functional, Artery; conditions: route intraperitoneal
How it was run: (§1)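 Unanesthetized Okamoto-strain SHR, male and female, 8 weeks old, 300–350 g, systolic pressure ≥190 mmHg, heart rate 400–650 beats/min; five animals per dose. Given ip at 2.5 mL/kg, dissolved or suspended in normal saline or saline with 0.2% (carboxymethyl)cellulose and 1.0% Tween 80. Tail AP and CR recorded by mechanical transduction at set times; reported as percentage fall from control.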

[2] = system: Rattus norvegicus; assay: Antihypertensive activity in spontaneously hypertensive rats (SHR) measured by percentage fall in cardiac rhythm (CR) at 25 mg/kg administered intraperitoneally at 5 h; type: functional, Heart; conditions: route intraperitoneal
How it was run: (§2)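 Conscious SHR (Okamoto strain), 8 weeks old, male and female, 300–350 g, systolic BP ≥190 mmHg, CR 400–650 beats/min. Given ip or po at 2.5 mL/kg in normal saline or saline with 0.2% (carboxymethyl)cellulose and 1.0% Tween 80. Tail AP and CR recorded by mechanical transduction at 1, 3, 5 and 24 h, five animals per dose. Effect expressed as % fall versus control.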

[3] = system: Rattus norvegicus; assay: Antihypertensive activity in spontaneously hypertensive rats (SHR) measured by percentage fall in arterial pressure (AP) at 25 mg/kg administered intraperitoneally at 24 h;No significance; type: functional, organism-based; design: dose 25 mg/kg; conditions: Artery; how it was run: as §1
[4] = system: Rattus norvegicus; assay: Antihypertensive activity in spontaneously hypertensive rats (SHR) measured by percentage fall in cardiac rhythm (CR) at 25 mg/kg administered intraperitoneally at 24 h;No significance; type: functional, organism-based; design: dose 25 mg/kg; conditions: Heart; how it was run: as §1
[5] = system: Rattus norvegicus; assay: Antihypertensive activity in spontaneously hypertensive rats (SHR) measured by percentage fall in cardiac rhythm (CR) at 25 mg/kg administered intraperitoneally at 3 h; type: functional, Heart; conditions: route intraperitoneal; how it was run: as §1
[6] = system: Rattus norvegicus; assay: Antihypertensive activity in spontaneously hypertensive rats (SHR) measured by percentage fall in arterial pressure (AP) at 25 mg/kg administered intraperitoneally at 3 h; type: functional, Artery; conditions: route intraperitoneal; how it was run: as §1
[7] = system: Rattus norvegicus; assay: Antihypertensive activity in spontaneously hypertensive rats (SHR) measured by percentage fall in arterial pressure (AP) at 25 mg/kg administered intraperitoneally at 5 h; type: functional, Artery; conditions: route intraperitoneal; how it was run: as §1
[8] = species on record: Homo sapiens; assay: In vitro inhibition of platelet aggregation induced by ADP-II (PRP incubated for 5 minutes at 37 degree C) at 10e-5 M; No significance; type: functional
How it was run: (§3)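 Human venous blood anticoagulated with 3.8% sodium citrate (1:9). PRP from centrifugation at 800 rpm for 10 min at room temperature. Count adjusted with PPP to […]. Compound in saline with 10% ethylene glycol is added to PRP and incubated at 37 °C before the agonist. Agonists: ADP 2×10^-5 M, AA 0.6 mM, PGH2 2.8 μM, adrenaline 0.6 μM. Born absorbance aggregometry; n = 5.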

[9] = species on record: Homo sapiens; assay: In vitro inhibition of platelet aggregation induced by AA (PRP incubated for 60 minutes at 37 degree C) at 10e-5 M; No significance; type: functional; how it was run: as §3
[10] = species on record: Homo sapiens; assay: In vitro inhibition of platelet aggregation induced by ADP-II (PRP incubated for 60 minutes at 37 degree C) at 10e-5 M; type: functional; conditions: 1 h; how it was run: as §3
[11] = species on record: Homo sapiens; assay: In vitro inhibition of platelet aggregation induced by […] (PRP incubated for 5 minutes at 37 degree C) at 10e-5 M; No significance; type: functional
[12] = system: Rattus norvegicus; assay: Antihypertensive activity in spontaneously hypertensive rats (SHR) measured by percentage fall in cardiac rhythm (CR) at 25 mg/kg administered intraperitoneally at 1 h; type: functional, Heart; conditions: route intraperitoneal; how it was run: as §1
[13] = system: Rattus norvegicus; assay: Antihypertensive activity in spontaneously hypertensive rats (SHR) measured by percentage fall in cardiac rhythm (CR) at 25 mg/kg administered perorally at 3 h; type: functional, Heart; conditions: route oral; how it was run: as §2
[14] = system: Rattus norvegicus; assay: Antihypertensive activity in spontaneously hypertensive rats (SHR) measured by percentage fall in cardiac rhythm (CR) at 5 mg/kg administered intraperitoneally at 3 h; type: functional, Heart; conditions: route intraperitoneal; how it was run: as §2
[15] = system: Rattus norvegicus; assay: Antihypertensive activity in spontaneously hypertensive rats (SHR) measured by percentage fall in arterial pressure (AP) at 25 mg/kg administered perorally at 3 h; type: functional, Artery; conditions: route oral
How it was run: (§4)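 Oral dosing at 2.5 mL/kg to unanesthetized male and female Okamoto-strain SHR (8 weeks old, 300–350 g, systolic pressure ≥190 mmHg, heart rate 400–650 beats/min), five per dose. Vehicle was normal saline or saline with 0.2% (carboxymethyl)cellulose and 1.0% Tween 80. AP measured on the tail by mechanical transduction at set times; expressed as percentage fall from control.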

[16] = system: Rattus norvegicus; assay: Antihypertensive activity in spontaneously hypertensive rats (SHR) measured by percentage fall in arterial pressure (AP) at 5 mg/kg administered intraperitoneally at 24 h; type: functional, Artery; conditions: route intraperitoneal; how it was run: as §1
[17] = system: Rattus norvegicus; assay: Antihypertensive activity in spontaneously hypertensive rats (SHR) measured by percentage fall in arterial pressure (AP) at 25 mg/kg administered perorally at 24 h; type: functional, Artery; conditions: route oral; how it was run: as §4
[18] = system: Rattus norvegicus; assay: Antihypertensive activity in spontaneously hypertensive rats (SHR) measured by percentage fall in cardiac rhythm (CR) at 1 mg/kg administered intraperitoneally at 5 h; type: functional, Heart; conditions: route intraperitoneal; how it was run: as §1
[19] = system: Rattus norvegicus; assay: Antihypertensive activity in spontaneously hypertensive rats (SHR) measured by percentage fall in cardiac rhythm (CR) at 1 mg/kg administered intraperitoneally at 24 h; type: functional, Heart; conditions: route intraperitoneal; how it was run: as §1
[20] = system: Rattus norvegicus; assay: Antihypertensive activity in spontaneously hypertensive rats (SHR) measured by percentage fall in cardiac rhythm (CR) at 1 mg/kg administered intraperitoneally at 3 h; type: functional, Heart; conditions: route intraperitoneal; how it was run: as §1
[21] = system: Rattus norvegicus; assay: Antihypertensive activity in spontaneously hypertensive rats (SHR) measured by percentage fall in arterial pressure (AP) at 5 mg/kg administered intraperitoneally at 3 h; type: functional, Artery; conditions: route intraperitoneal; how it was run: as §1
[22] = system: Rattus norvegicus; assay: Antihypertensive activity in spontaneously hypertensive rats (SHR) measured by percentage fall in cardiac rhythm (CR) at 25 mg/kg administered intraperitoneally at 24 h; type: functional, Heart; conditions: route intraperitoneal; how it was run: as §1
[23] = system: Rattus norvegicus; assay: Antihypertensive activity in spontaneously hypertensive rats (SHR) measured by percentage fall in arterial pressure (AP) at 25 mg/kg administered perorally at 5 h; type: functional, Artery; conditions: route oral; how it was run: as §4
[24] = system: Rattus norvegicus; assay: Antihypertensive activity in spontaneously hypertensive rats (SHR) measured by percentage fall in arterial pressure (AP) at 25 mg/kg administered intraperitoneally at 24 h; type: functional, Artery; conditions: route intraperitoneal; how it was run: as §1
[25] = system: Rattus norvegicus; assay: Antihypertensive activity in spontaneously hypertensive rats (SHR) measured by percentage fall in arterial pressure (AP) at 5 mg/kg administered intraperitoneally at 5 h; type: functional, Artery; conditions: route intraperitoneal; how it was run: as §1

SMILES: COc1ccc2c(c1)cc1c(NN)nncn12.Cl
- Decrease in AP [1]: 9%

SMILES: COc1ccc2[nH]c3c(cnn4c(C)nnc34)c2c1
- Decrease in CR [2]: 7%
- Decrease in AP [3]: No significant values
- Decrease in CR [4]: No significant values
- Decrease in CR [5]: -5%
- Decrease in AP [6]: 10%
- Decrease in AP [7]: 8%

SMILES: COc1ccc2c(c1)cc1c(O)nncn12
- inhibition [8]: No significant values
- inhibition [9]: No significant values
- inhibition at 10 µM [10]: 100%
- inhibition [11]: No significant values

SMILES: NNc1[nH]ncc2c3cc(OCc4ccccc4)ccc3nc1-2.O=S(=O)(O)O
- Decrease in CR [2]: 8%
- Decrease in CR [12]: 9%
- Decrease in CR [5]: 7%
- Decrease in AP [6]: 32%
- Decrease in AP [7]: 26%
- Decrease in AP [1]: 21%

SMILES: NNc1[nH]ncc2c3cc(OCc4ccccc4)ccc3nc1-2
- Decrease in CR [13]: 21%
- Decrease in CR [14]: 16%
- Decrease in AP [15]: 6%
- Decrease in CR [2]: 20%
- Decrease in AP [16]: 7%
- Decrease in AP [17]: 5%
- Decrease in CR [18]: 6%
- Decrease in CR [19]: 9%
- Decrease in CR [20]: 8%
- Decrease in AP [21]: 5%
- Decrease in CR [22]: 7%
- Decrease in AP [23]: 10%
- Decrease in AP [24]: 7%
- Decrease in CR [5]: 15%
- Decrease in AP [6]: 12%
- Decrease in AP [7]: 13%
- Decrease in AP [25]: 13%
